# Compounds with a hit are over-represented: about 2.7% of the library has one in this group of screens.
# Wee1 degr inh: Wee1 degradation inhibitors, primary screen, cell-based, HeLa, Wee1K328M-luciferase, luminescence | AID 1321, 2008 | HeLa Luc-Wee1K328M stability; 100% = proteasome inhibitor MG132 effect | Wee1-like protein kinase (Homo sapiens), P30291 | 220,000 compounds, 1.2% hits | reporter increase, % at 5 µM;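 active = activation above the mean of all tested compounds plus 3 SD, set per screening run, cut at about 8.8% in these data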;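 note: cells exposed to compound for 20 h before luminescence read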
# PfM18AAP inh: PfM18AAP inhibitors, malaria aminopeptidase, primary screen, biochemical, QFRET, recombinant enzyme | AID 1822, 2009 | H-Glu-NHMec fluorogenic cleavage | 290,000 compounds, 1.2% hits | inhibition, % at 7.35 µM;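 active = inhibition above the campaign mean inhibition over all tested compounds plus 3 SD, cut at about 28% in these data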
# p97 inhibitor: inhibitors of human p97 ATPase, primary screen, biochemical; Transitional endoplasmic reticulum ATPase (Homo sapiens), P55072; recombinant p97 ATPase, Kinase-Glo ATP luminescence, 3 h; inhibition, % at 8 µM; 220,000 compounds, 0.42% hits; in the data active = inhibition above about 15%
# Target sequence (P55072 whole entry, looked up): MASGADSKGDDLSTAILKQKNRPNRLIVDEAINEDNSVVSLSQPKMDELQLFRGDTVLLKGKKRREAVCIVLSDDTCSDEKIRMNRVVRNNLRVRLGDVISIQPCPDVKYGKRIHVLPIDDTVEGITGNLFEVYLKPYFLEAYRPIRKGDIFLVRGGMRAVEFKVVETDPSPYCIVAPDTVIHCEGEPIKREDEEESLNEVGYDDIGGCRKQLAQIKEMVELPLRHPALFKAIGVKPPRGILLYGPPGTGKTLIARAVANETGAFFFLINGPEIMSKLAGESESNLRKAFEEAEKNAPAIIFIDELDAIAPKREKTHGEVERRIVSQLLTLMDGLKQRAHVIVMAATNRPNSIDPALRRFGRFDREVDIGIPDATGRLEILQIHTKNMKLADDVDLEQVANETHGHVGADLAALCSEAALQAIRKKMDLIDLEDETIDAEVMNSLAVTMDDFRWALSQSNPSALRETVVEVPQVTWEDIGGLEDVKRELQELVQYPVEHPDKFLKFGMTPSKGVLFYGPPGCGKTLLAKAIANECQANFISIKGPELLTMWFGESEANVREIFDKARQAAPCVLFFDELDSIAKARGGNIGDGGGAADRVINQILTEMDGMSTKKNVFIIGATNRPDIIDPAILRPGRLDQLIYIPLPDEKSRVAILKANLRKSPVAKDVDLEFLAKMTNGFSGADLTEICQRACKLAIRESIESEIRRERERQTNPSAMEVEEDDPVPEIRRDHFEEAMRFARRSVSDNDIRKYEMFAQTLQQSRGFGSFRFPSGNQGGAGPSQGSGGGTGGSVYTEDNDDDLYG
# RBBP9 inh: human RBBP9 inhibitors, primary screen, biochemical, fluorescence polarization, FP-Rh probe, HTS; recombinant RBBP9; inhibition, % at 7.94 µM; 220,000 compounds, 0.2% hits; AID 1515, 2009;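 active = inhibition above the campaign mean of all tested compounds plus 3 SD, cut at about 14% in these data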
#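 System: RBBP9 protein | Quantity: 2.5 µM RBBP9 dispensing solution, before mixing | Reagent: FP-Rh probe, 375 nM dispensing solution | Timing: Enzyme-compound preincubation 30 min, then probe labeling 45 min, 25 °C | Measured by: Fluorescence polarization | Read-out: % inhibition | Replication: One well per compound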
# zVAD death inh: inhibitors of zVAD-triggered necroptosis, primary screen, L929 cells; L929 zVAD necroptosis rescue, ATP luminescence, 24 h; with zVAD 60 µM; viability rescue, % at 10 µM; 220,000 compounds, 0.38% hits;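 active = activation, scaled between plate controls, above about 75%, limit read from the data; inactive = activation under that limit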
# TNF necrop inh: inhibitors of TNF-alpha triggered necroptosis, primary screen, cell-based, Jurkat FADD-/-, single concentration | Jurkat FADD-/- TNF necroptosis rescue, ATP luminescence, 24 h; 0 = TNF only, 100 = no-TNF cells | activation (protection from cell death), % at 10 µM | 220,000 compounds, 0.068% hits | AID 463075, 2010;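 active = activation, meaning protection from cell death, of at least 50% relative to plate controls; inactive = activation below 50%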;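 note: necroptosis triggered by 40 ng/mL TNF-alpha added together with compound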
# Numbers stand for hits; . = inactive; / = no result shown; ! = a repeat was not active.
SMILES,Wee1 degr inh,PfM18AAP inh,p97 inhibitor,RBBP9 inh,zVAD death inh,TNF necrop inh
COc1ccccc1/C=N/NC(=O)c1cc2c(OC)c(OC)ccc2[nH]1,/,.,/,/,/,/
CC1CCCCC1NC(=O)CSc1nnc(COc2ccc(Cl)cc2)o1 (centres undefined),/,.,/,/,/,/
O=c1c2ccccc2sn1-c1cc(S(=O)(=O)N2CCOCC2)ccc1N1CCOCC1,.,31,.,45,.,.
CCSc1ccccc1C(=O)NC1CCCCC1,.,.,.,.,.,.
COc1cccc(Nc2nc(C)cc(C)c2C(N)=O)c1,/,.,/,/,/,/
O=C(O)CCSc1ccccn1,.,.,.,.,.,.
COc1ccc2nc3cccc(OC)c3nc2c1,.,.,.,.,.,.
c1ccc(-c2nnc(-c3ccccn3)c(-c3ccccn3)n2)nc1,.,.,.,.,.,.
Cc1ccc(Nc2nc(Cl)nc(N(C)C#N)n2)cc1,.,.,21,.,.,.
Oc1c(C(c2ccccc2)N2CCN(Cc3ccccc3)CC2)sc2ncnn12 (centres undefined),.,29,.,.,.,.
CCOc1ccc(NC(=O)CN2C(=O)CSC2=O)cc1,.,.,.,.,.,.
CCOC(=O)c1c(CSC(=N)N)n(-c2ccc(C)cc2)c2cc(Br)c(OC(C)=O)cc12,9.4,.,.,.,.,.
Cc1nnc(NC(=O)c2nn(CC(C)C)c(=O)c3ccccc23)s1,10,.,.,.,.,.
CN1CCc2c(sc(NC(=O)c3ccc(S(=O)(=O)N4CCc5ccccc54)cc3)c2C(N)=O)C1,.,.,15,.,.,.
O=C1CSC(c2ccccc2)N1CC12CC3CC(CC(O)(C3)C1)C2 (centres undefined),13,.,.,.,.,.
CN1CCN(NC(=S)NC(C)(C)CC(C)(C)C)CC1,.,.,.,.,.,.
C/C(=N\S(=O)(=O)c1ccc(C)cc1)Nc1cc(C(C)C)c(O)cc1C,.,29,.,.,.,.
Oc1ccc2ccccc2c1N=Nc1ccc(F)cc1,22!,.,.,.,.,.
CC(C)(C)NC(=O)Cn1c(=O)n(CC(=O)NC(C)(C)C)c2ccccc21,.,.,.,.,.,.
CSc1ccccc1C(=O)NC1CCCC1,8.9,.,.,.,.,.
CC(C)c1ccc(NC(=O)C2CCCN(S(=O)(=O)c3cnc[nH]3)C2)cc1 (centres undefined),.,.,.,.,.,.
Oc1ccc(O)c(Cc2nc3ccccc3s2)c1,.,.,15,.,.,.
COc1cccc(NC(=S)Nc2ccc(O)cc2)c1,.,35,.,.,.,.
O=[N+]([O-])c1ccc(Cl)c(-c2ccc(/C=N/n3cnnc3)o2)c1,/,.,/,/,/,/
CNC(=O)CS(=O)CC(=O)Nc1cc(OCCOC)c(Cl)cc1Cl (centres undefined),8.9,.,.,.,.,.
SMILES,Wee1 degr inh,PfM18AAP inh,p97 inhibitor,RBBP9 inh,zVAD death inh,TNF necrop inh
COc1cc(/C=N/N=C/c2cc(OC)c(O)c(OC)c2)cc(OC)c1O,.,30.1,.,.,.,.
CCOC(=O)c1cnc(SC2CC(=O)N(c3cccc(OC)c3)C2=O)nc1N (centres undefined),.,29,.,.,.,.
Cc1ccc2oc(=O)c3cc(C(=O)NCCCN4CCCCCC4)sc3c2c1,/,.,/,/,/,/
CCNC(=O)NC(=O)COc1ccccc1C#N,.,.,.,.,.,.
COc1ccc(-c2nn(C)c(=O)[nH]2)cc1,11,.,.,.,.,.
Cc1ccc(Cn2c(=O)sc3ccccc3c2=O)cc1,.,.,.,.,.,.
CC(C)(C)OC(=O)NCCNC(=O)c1cccs1,.,.,.,.,.,.
Cc1cccc(-c2nc(CS(=O)CC(=O)NCCc3ccc(Cl)cc3)c(C)o2)c1 (centres undefined),/,.,/,/,/,/
Cn1c(=O)c2[nH]c(-c3ccccc3)c(O)c2n(C)c1=O,.,58,.,.,.,.
Cc1nn(CCCC(=O)NCCc2ccccc2)c(=O)c2nccn12,/,.,/,/,/,/
Cn1c2c(c(=O)n(C)c1=O)C(C(F)(F)F)(C(F)(F)F)N=C(c1ccccc1Cl)N2,.,.,.,.,.,.
COCCNS(=O)(=O)c1ccc(SC)cc1,.,.,.,.,.,50
CC(C)N1CCN(CC#Cc2ccccc2)CC1CCO (centres undefined),.,.,.,.,.,.
O=C(Nn1cnnc1)c1cc2c(s1)CCCC2,.,32,.,.,.,.
Cn1c(SCc2n[nH]c(=S)n2-c2ccccc2)nnc1-c1ccccc1,.,30,.,.,.,.
COc1cc(C(=O)Oc2c(OC)cc(C(=S)N3CCOCC3)cc2OC)cc(OC)c1OC,/,.,/,/,/,/
O=c1c(O[C@@H]2O[C@H](CO)[C@@H](O)[C@H](O)[C@H]2O)c(-c2ccc(O)c(O)c2)oc2cc(O)cc(O)c12,.,68,.,.,/,/
CCCNC(=S)N1CCC(NC(=O)C2CCCCC2)CC1,10,.,.,.,.,.
O=C1CCc2ccccc2N1,.,.,.,.,.,.
CC(C)C1Oc2ccccc2N(CC(=O)N(Cc2ccccn2)CC2CCCO2)C1=O (centres undefined),9.2,.,.,.,.,.
O=C(O)c1cc(-c2ccc(Cl)cc2)n(-c2cccc(Cl)c2)n1,/,.,/,/,/,/
Cc1sc(-n2c(C)cc(/C=C3\SC(=S)NC3=O)c2C)c(C#N)c1C,.,.,.,.,.,.
COc1ccc(C(=O)NCc2nnc(SCC(=O)Nc3cc(C)on3)o2)cc1OC,.,30,.,.,.,.
Cc1ccc(S(=O)(=O)c2nc(S(C)(=O)=O)sc2N2CCC(C)CC2)cc1,/,.,/,/,/,/
CC1=NNC(=O)/C1=C\c1cn(-c2ccccc2)nc1-c1ccccc1,.,66,.,.,.,.
SMILES,Wee1 degr inh,PfM18AAP inh,p97 inhibitor,RBBP9 inh,zVAD death inh,TNF necrop inh
C=CCNC(=O)CC1C(=O)NCCN1Cc1ccc(-c2ccccc2)cc1 (centres undefined),10.8,.,.,.,.,.
CN(CC(=O)Nn1cnnc1)S(=O)(=O)c1ccc(Br)cc1,.,30,.,.,.,.
Cc1ccc(C(=O)Nc2nc(C)c(C(=O)Nc3ccc4c(c3)CCC4)s2)cc1,9.8,.,.,.,.,.
CCC(=O)NNC(=O)Cc1c(C)n(C(=O)c2ccc(Cl)cc2)c2ccc(OC)cc12,/,.,/,/,/,/
Cn1c(=O)[nH]c(=O)c2cc(C(=O)c3cc(F)ccc3O)cnc21,10,.,.,.,.,.
CCOC(=O)NC1(NCc2ccccc2)Oc2ccccc2O1,.,54,.,.,.,.
O=C(Cc1ccc(Cl)cc1)N1CCN(c2ccccc2)CC1,/,.,/,/,/,/

# Bioassay records from PubChem.
